Measurements taken from ChEMBL document CHEMBL3608231, “Eremophilane Sesquiterpenes and Polyketones Produced by an Endophytic Guignardia Fungus from the Toxic Plant Gelsemium elegans” (J Nat Prod, 2015).
Calls of active or inactive are those of the source.

Experiments:
Type in all cases: functional, cell-based
[1] = tested on: HCT-8; assay: Cytotoxicity against human HCT8 cells after 72 hrs by MTT assay
Outline: (§1)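 Cells kept in RPMI 1640 with 10% FBS in 96-well plates, 24 h at 37 °C, then samples added from DMSO solution at final 10 μM. Growth assessed after 72 h by MTT (4 h at 37 °C), formazan dissolved in DMSO, absorbance at 570 nm. Camptothecin as positive control.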

[2] = tested on: HCT-116; assay: Cytotoxicity against human HCT116 cells after 72 hrs by MTT assay; outline: as §1
[3] = tested on: Bel-7402; assay: Cytotoxicity against human Bel7402 cells after 72 hrs by MTT assay; outline: as §1
[4] = tested on: BGC-823; assay: Cytotoxicity against human BGC823 cells after 72 hrs by MTT assay; outline: as §1
[5] = tested on: A549; assay: Cytotoxicity against human A549 cells after 72 hrs by MTT assay; outline: as §1
[6] = tested on: A2780; assay: Cytotoxicity against human A2780 cells after 72 hrs by MTT assay; outline: as §1

Measured: Activity

C=C(C)[C@H]1C[C@@]2(C)C(=CC1=O)[C@H](O)[C@H](O)C[C@@H]2C
inactive: all assays above

C[C@H]1CCC(=O)O[C@@H]2C(=O)c3c(O)cccc3O[C@H]21
inactive: all assays above

CC(=O)O[C@H]1[C@@H](O)CC2=CC(=O)C(O)=C[C@]2(C)[C@H]1C
inactive: all assays above

C=C(C(C)=O)C(=C\c1cccc(C)c1N)/C(=C/O)CC
inactive: all assays above

C=C1CC[C@H]2C(C)(C)CCC[C@]2(C)[C@H]1C[C@@]12O[C@@H]1[C@H](O)C(CO)=CC2=O
inactive: all assays above

C=C(C)[C@@H]1CC[C@@]2(C)OC3=C(C[C@@H]12)C(=O)[C@@H]1C[C@@]3(O)CO1
inactive: all assays above

C=C(C)[C@@H]1C[C@@]2(C)C(=CC1=O)[C@@H](O)[C@H](O)[C@H](O)[C@@H]2C
inactive: all assays above

CC(C)=C1C[C@@]2(C)C(=CC1=O)[C@@H](O)[C@H](O)[C@H](O)[C@@H]2C
inactive: all assays above

C=C(C)[C@@H]1C[C@@]2(C)C(=CC(=O)C[C@@H]2C)C[C@H]1O
inactive: all assays above
